Test results published in ChEMBL document CHEMBL3526127, “Absorption, elimination, and metabolism of CS-1036, a novel α-amylase inhibitor in rats and monkeys, and the relationship between gastrointestinal distribution and suppression of glucose absorption” (Drug Metab Dispos, 2013).

Tests used:
[1] = Drug excretion in F344 rat expired air at 1 mg/kg, iv administered as single dose after 0 to 48 hrs by scintillation counting method; type: ADME, organism-based; parameters: dose 1 mg/kg, route intravenous; conditions: in vivo
Summary of the method: (§1)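 Fasted F344 rats (152–156 g iv via tail vein; 154–159 g oral; n = 4) received [14C]-labelled drug at 1 mg/kg (41.9 µCi/kg). Animals were kept in metabolic cages; urine and feces were collected to 168 h, and expired CO2 was trapped in 2-aminoethanol/2-methoxyethanol (1:1) to 48 h. Samples were counted by liquid scintillation (feces homogenized). Results are % of dose, mean ± S.D.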

Rattus norvegicus = assay: Total drug excretion in F344 rat at 1 mg/kg, iv administered as single dose after 0 to 168 hrs by scintillation counting method; type: ADME, organism-based; parameters: dose 1 mg/kg, route intravenous; conditions: in vivo
Summary of the method: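 Fasted F344 rats (n = 4) received [14C]-labelled drug at 1 mg/kg (41.9 µCi/kg), iv via tail vein or oral. They were housed in metabolic cages. Urine and feces were collected to 168 h, and expired CO2 was trapped in 2-aminoethanol/2-methoxyethanol to 48 h. Radioactivity was counted by liquid scintillation, feces after homogenization. Results are % of dose.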

[2] = Drug excretion in F344 rat feces at 1 mg/kg, po administered as single dose after 0 to 48 hrs by scintillation counting method; type: ADME, organism-based; parameters: dose 1 mg/kg, route oral; conditions: in vivo; summary of the method: as §1
[3] = Drug excretion in cynomolgus monkey urine at 3 mg/kg, iv administered as single dose after 0 to 48 hrs by scintillation counting method; type: ADME, organism-based, Macaca fascicularis; parameters: dose 3 mg/kg, route intravenous; conditions: in vivo
[4] = Drug excretion in F344 rat feces at 1 mg/kg, po administered as single dose after 24 hrs by scintillation counting method; type: ADME, organism-based; parameters: dose 1 mg/kg, route oral; conditions: in vivo
Summary of the method: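 [14C]-labelled drug (1 mg/kg, 42.2 µCi/kg) was given orally to fasted F344 rats (164–168 g, n = 3). Urine and feces were collected to 24 h; feces were homogenized in 9 volumes of water, combusted and counted. Parent fraction came from the excreted radioactivity times the radio-HPLC (HILIC) peak-area ratio; mean ± S.D.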

[5] = Drug metabolism in rat liver S9 fractions at 0.42 uCi/ml assessed as metabolite formation in presence of NADPH after 1 hr at 37 degC by LC-MS/MS method; type: ADME, subcellular, Liver S9 fraction; conditions: s9, 1 h
[6] = Drug metabolism in rat intestinal […] S9 fractions at 0.42 uCi/ml assessed as metabolite formation in presence of NADPH after 1 hr at 37 degC by LC-MS/MS method; type: ADME, subcellular; conditions: s9, 1 h
[7] = Drug metabolism in monkey liver S9 fractions at 0.42 uCi/ml assessed as metabolite formation in presence of NADPH after 1 hr at 37 degC by LC-MS/MS method; type: ADME, subcellular, Macaca mulatta, Liver S9 fraction; conditions: rhesus monkey, s9, 1 h
[8] = Drug metabolism in anaerobic culture broth of human feces assessed as 1,4-dideoxy-1,4-imino-D-arabinitol formation at 63.5 uCi/ml after 24 hrs at 35 degC by LC-MS/MS method; type: ADME, tissue-based
[9] = Drug excretion in cynomolgus monkey feces at 3 mg/kg, iv administered as single dose after 0 to 336 hrs by scintillation counting method; type: ADME, organism-based, Macaca fascicularis; parameters: dose 3 mg/kg, route intravenous; conditions: in vivo
Summary of the method: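 Fasted cynomolgus monkeys (n = 4) received [14C]-labelled drug at 3 mg/kg, iv via saphenous vein (191 µCi/kg) or orally by stomach catheter (156.5 µCi/kg). Urine, feces and water cage-wash were collected to 336 h. Samples were counted by liquid scintillation; feces were homogenized in 4-fold water. Results are % of dose, mean ± S.D.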

Cynomolgus monkey = assay: Total drug excretion in cynomolgus monkey at 3 mg/kg, iv administered as single dose after 0 to 336 hrs by scintillation counting method; type: ADME, organism-based, Macaca fascicularis; parameters: dose 3 mg/kg, route intravenous; conditions: in vivo
Summary of the method: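 Fasted male cynomolgus monkeys (n = 4) were dosed with 14C-labelled drug at 3 mg/kg, iv via saphenous vein (191 µCi/kg) or orally by stomach catheter (156.5 µCi/kg). Urine, feces and cage-wash water were collected to 336 h. Radioactivity was measured by liquid scintillation counting, with feces homogenized in water, and expressed as % of dose.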

[10] = Drug excretion in cynomolgus monkey urine at 3 mg/kg, po administered as single dose after 0 to 48 hrs by scintillation counting method; type: ADME, organism-based, Macaca fascicularis; parameters: dose 3 mg/kg, route oral; conditions: in vivo
[11] = Half life in cynomolgus monkey at 3 mg/kg, po administered as single dose by LC-MS/MS method; type: ADME, organism-based, Macaca fascicularis; parameters: dose 3 mg/kg, route oral; conditions: in vivo
Summary of the method: (§2)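 Male F344 rats (146–185 g) and male cynomolgus monkeys (3.48–4.29 kg), n = 4 each, fasted overnight, received single iv or oral doses of 0.3, 1.0, 3.0 or 10.0 mg/kg. Monkeys had 2-week washouts between doses. Plasma was sampled to 48 h and assayed by LC-MS/MS with deuterated internal standard. Noncompartmental analysis: tmax observed; t1/2 by regression on ≥3 terminal log points; Vss = dose·AUMC/(AUC0–inf)²; Foral = oral/iv AUC0–inf at the same dose.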

[12] = Half life in cynomolgus monkey at 10 mg/kg, po administered as single dose by LC-MS/MS method; type: ADME, organism-based, Macaca fascicularis; parameters: dose 10 mg/kg, route oral; conditions: in vivo; summary of the method: as §2
[13] = Oral bioavailability in cynomolgus monkey at 1 mg/kg administered as single dose by LC-MS/MS method; type: ADME, organism-based, Macaca fascicularis; conditions: in vivo; summary of the method: as §2
[14] = AUClast in F344 rat at 10 mg/kg, iv administered as single dose by LC-MS/MS method; type: ADME, organism-based; parameters: time 0 - last, dose 10 mg/kg, route intravenous; conditions: plasma
Summary of the method: (§3)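 Fasted male F344 rats (146–185 g) or male cynomolgus monkeys (3.48–4.29 kg), n = 4 per dose, given single iv or oral dose of 0.3, 1.0, 3.0 or 10.0 mg/kg; monkeys dosed with 2-week washouts. Blood sampled to 48 h; plasma stored frozen. LC-MS/MS with deuterated internal standard. Noncompartmental analysis: AUClast by trapezoidal rule; AUC0–inf = AUClast + Ctz/terminal rate constant; mean ± S.D.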

[15] = Half life in F344 rat at 3 mg/kg, iv administered as single dose by LC-MS/MS method; type: ADME, organism-based; parameters: dose 3 mg/kg, route intravenous; conditions: in vivo; summary of the method: as §2
[16] = Tmax in cynomolgus monkey at 10 mg/kg, po administered as single dose by LC-MS/MS method; type: ADME, organism-based, Macaca fascicularis; parameters: dose 10 mg/kg, route oral; conditions: in vivo; summary of the method: as §2
[17] = AUC (0 to infinity) in F344 rat at 10 mg/kg, iv administered as single dose by LC-MS/MS method; type: ADME, organism-based; parameters: time infinity, dose 10 mg/kg, route intravenous; conditions: plasma; summary of the method: as §3
[18] = Volume of distribution at steady state in F344 rat at 0.3 mg/kg, iv administered as single dose by LC-MS/MS method; type: ADME, organism-based; parameters: dose 0.3 mg/kg, route intravenous; conditions: in vivo, read-out: Vdss; summary of the method: as §2
[19] = Volume of distribution at steady state in F344 rat at 1 mg/kg, iv administered as single dose by LC-MS/MS method; type: ADME, organism-based; parameters: dose 1 mg/kg, route intravenous; conditions: in vivo, read-out: Vdss; summary of the method: as §2
[20] = Half life in F344 rat at 0.3 mg/kg, iv administered as single dose by LC-MS/MS method; type: ADME, organism-based; parameters: dose 0.3 mg/kg, route intravenous; conditions: in vivo
Summary of the method: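 Fasted male F344 rats (146–185 g, n = 4 per dose) received single i.v. CS-1036. Plasma was sampled up to 48 h and analysed by LC-MS/MS. t1/2 came from noncompartmental regression of three or more log-transformed terminal-phase points. Mean ± S.D.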

[21] = Tmax in cynomolgus monkey at 1 mg/kg, po administered as single dose by LC-MS/MS method; type: ADME, organism-based, Macaca fascicularis; parameters: dose 1 mg/kg, route oral; conditions: in vivo; summary of the method: as §2
[22] = AUClast in F344 rat at 1 mg/kg, po administered as single dose by LC-MS/MS method; type: ADME, organism-based; parameters: time 0 - last, dose 1 mg/kg, route oral; conditions: plasma; summary of the method: as §3
[23] = Half life in F344 rat at 1 mg/kg, po administered as single dose by LC-MS/MS method; type: ADME, organism-based; parameters: dose 1 mg/kg, route oral; conditions: in vivo

C[C@H]1O[C@@H](O[C@H]2[C@H](O)[C@@H](O)[C@@H](O[14C@H]3[14C@H](O)[14CH2]N[14C@@H]3[14CH2]O)O[C@@H]2CO)[C@H](O)[C@@H](O)[C@@H]1O
Drug excretion [1]: 0.82% | Drug excretion (Rattus norvegicus): 95.85% | Drug excretion [2]: 77.59% | Drug excretion [3]: 80.13% | Drug excretion [4]: 70.3% | Drug metabolism [5]: metabolite_not_detected | Drug metabolism [6]: metabolite_not_detected | Drug metabolism [7]: metabolite_not_detected | Drug metabolism [8]: metabolite_detected | Drug excretion [9]: 0.66% | Drug excretion (Cynomolgus monkey): 96.29% | Drug excretion [10]: 4.54%

C[C@H]1O[C@@H](O[C@H]2[C@H](O)[C@@H](O)[C@@H](O[C@H]3[C@H](O)CN[C@@H]3CO)O[C@@H]2CO)[C@H](O)[C@@H](O)[C@@H]1O
half-life [11]: 2.12 h | half-life [12]: 12.6 h | bioavailability [13]: 0.983% | AUC(0-t) [14]: 53000 ng·h/mL | half-life [15]: 23.6 h | Tmax [16]: 1.75 h | AUC(0-inf) [17]: 53200 ng·h/mL | Vd [18]: 0.218 L/kg | Vd [19]: 0.237 L/kg | half-life [20]: 14.6 h | Tmax [21]: 1.75 h | AUC(0-t) [22]: 110 ng·h/mL | half-life [23]: 1.81 h
